This is a sample that favours compounds with a hit; in the whole collection about 1.9% have one here.
CHRM4 PAM: potentiates acetylcholine response at human M4 receptor; activation, % at 3 µM; actives 0.4% (n = 360,000); CHO-K1 hM4/Gqi5, Fluo-8 calcium fluorescence, ACh EC20; 0% = ACh EC20, 100% = maximal ACh;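 active = activation above its plate's cutoff, the mean activation of sample wells plus 3 SD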
Target sequence (P08173 whole entry, looked up): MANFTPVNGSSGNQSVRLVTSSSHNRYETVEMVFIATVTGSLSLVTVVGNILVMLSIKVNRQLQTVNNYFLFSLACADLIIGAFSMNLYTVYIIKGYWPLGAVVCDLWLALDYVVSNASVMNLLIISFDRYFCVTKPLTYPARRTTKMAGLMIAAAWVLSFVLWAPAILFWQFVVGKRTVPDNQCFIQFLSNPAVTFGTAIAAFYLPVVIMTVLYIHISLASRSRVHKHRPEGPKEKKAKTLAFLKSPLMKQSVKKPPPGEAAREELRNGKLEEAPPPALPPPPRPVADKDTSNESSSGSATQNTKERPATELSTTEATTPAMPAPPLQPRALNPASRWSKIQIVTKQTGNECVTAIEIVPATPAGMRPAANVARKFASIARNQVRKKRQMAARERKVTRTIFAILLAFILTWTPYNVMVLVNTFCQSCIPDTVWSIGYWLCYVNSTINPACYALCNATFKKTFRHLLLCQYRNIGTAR
CHRM5 antagonist: antagonists of human muscarinic M5 receptor (CHRM5); CHO-hM5 cells, Fluo-8 calcium fluorescence, ACh EC80; inhibition, % at 3 µM; actives 0.59% (n = 360,000);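 active = inhibition above a per-plate cutoff, the mean of that plate's test compounds plus 3 SD, cut at about 27% in these data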
M5 PAM: potentiates acetylcholine response at human M5 receptor; actives 0.3% (n = 360,000); CHO-K1 hM5, Fluo-8 calcium, ACh EC20 PAM; 0% = ACh EC20, 100% = ACh EC100; activation, % at 3 µM;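 active = activation above the run cutoff, the mean activation of all test compounds plus 3 SD, cut at about 18% in these data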
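System: CHO-K1 hM5 cells. Reagent: acetylcholine, EC20 level. Compound dosing: single dose, 3 µM nominal final test concentration. Timing: Post-acetylcholine fluorescence recording 140 s. Detection: Fluo-8 calcium fluorescence. Read-out: % activation, ACh-normalized. Benchmarks: ACh EC20 and EC100 wells. Repeats: singlicate, one well per test compound.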
CHRM4 agonist: agonists of human muscarinic M4 receptor (CHRM4) | P08173 | CHO-K1 hM4/Gqi5, Fluo-8 calcium fluorescence; vehicle 0%, full acetylcholine response 100% | activation, % at 3 µM | actives 0.14% (n = 360,000) | AID 624127;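 active = activation above the run mean over all test wells plus 3 SD, cut at about 32% in these data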;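 note: peak over basal fluorescence ratio per well then scaled between controls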
CHRM5 agonist: agonists of human muscarinic M5 receptor (CHRM5). activation, % at 3 µM. actives 0.19% (n = 360,000). P08912. CHO-K1 hM5 cells, Fluo-8 calcium fluorescence; 0% DMSO wells, 100% maximal acetylcholine response;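 active = activation above the run's mean over test compounds plus 3 SD, cut at about 23% in these data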;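 note: signal is peak over basal fluorescence ratio across the kinetic read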
CHRM4 antagonist: CHRM4 antagonism in calcium assay; P08173; CHO-hM4 cells, ACh EC80, Fluo-8 calcium fluorescence; inhibition, % at 3 µM; actives 0.73% (n = 360,000); AID 624125;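 active = inhibition above its plate's cutoff, the mean inhibition of sample wells plus 3 SD, cut at about 27% in these data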
Each line names hits and unclear results; the compound was inactive in the other large screens.

O=C1NC2(CCCCCC2)C(=O)N1Cc1c(F)cccc1Cl	CHRM4 antagonist 31
COc1ccc(NC(=O)CSc2ncnc3c2cnn3Cc2ccccc2)cc1OC	CHRM4 antagonist 28.6
CC(=NNC(=O)c1ccncc1)c1ccc2ccccc2c1O	CHRM4 agonist 56.5, CHRM5 agonist 194.1
O=C(c1cc(COc2cccc3cccnc23)on1)N1CCC[C@H]1CO	none
O=C(Nc1nc(-c2ccc3ccccc3c2)cs1)c1ccc(N2C(=O)CCC2=O)cc1	none
CC(=O)[C@@]1(O)CCC2C3C=CC4=CC(=O)CC[C@]4(C)C3CC[C@@]21C (stereo partly drawn)	none
On1ccccc1=S	CHRM4 antagonist 31
CC(=O)Nc1ccc2c(c1)CCc1ccccc1-2	none
CS(=O)(=O)N1CCC(C(=O)Nc2ccc(C(N)=O)cc2)CC1	none
CCCCNc1c(-c2ccc(-c3ccc(OC)cc3)c(OC)c2)nc2ccccn12	CHRM4 antagonist 36
COc1ccc(CCNc2ncnc3[nH]ncc23)cc1OC	none
Cc1cc(NC(=O)c2ccc(F)cc2)n(-c2ccccn2)n1	none
Cc1ccccc1-n1c(O)c(/C=N/N2CCCCC2c2cccnc2)c(=O)[nH]c1=O (stereo not drawn)	CHRM4 PAM 24.2, M5 PAM 29.5
CCn1c(=Nc2ccc(N3CCOCC3)cc2)ccc2ccccc21	CHRM5 antagonist 67
Cn1nc(C(=O)NCc2cccnc2)c2ccccc2c1=O	M5 PAM 20
O=P(Cc1cccc2ccccc12)(c1ccccc1)c1ccccc1	none
CCn1c(C)c(C(C)=O)c(N2CCCC2)nc1=S	CHRM4 antagonist 37
CC1(C)CC(CC(=O)O)(c2ccc(Cl)cc2)CCO1 (stereo not drawn)	CHRM4 PAM 17
O=C(Cn1ccccc1=S)c1ccc(Cl)c(Cl)c1	none
CC(=O)NC1CCCC(NC(C)=O)C1 (stereo not drawn)	none
CCCCNc1c(-c2ccc(OC)c(Sc3ccc(OC)cc3)c2)nc2ccccn12	CHRM5 antagonist 27, CHRM4 antagonist 39
CC1CCN(S(=O)(=O)c2ccc(NC(=O)c3ccncc3)cc2)CC1	none
CCC(NC(=S)NCc1ccc(F)cc1)c1ccc(C(C)C)cc1 (stereo not drawn)	CHRM4 antagonist 82
Cc1cccc(C(=O)N2CCC[C@H]2C(=O)N2CCC[C@H]2C(=O)NCc2ccncc2)c1	none
Cc1cc(C)cc(OCC(O)CN2C(=O)NC(C)(C)C2=O)c1 (stereo not drawn)	none
COC(=O)C1CC2=C(CCCC2=O)N(c2ccccc2)C1=O (stereo not drawn)	none
CCCCc1c(-c2ccccc2)ncn1CCc1ccccc1OC	none
CC1CCc2nc3ccccc3c(C(=O)OCC(=O)NC3CCS(=O)(=O)C3)c2C1 (stereo not drawn)	none
Cc1ccsc1/C=N/NC(=O)c1nnn(-c2nonc2N)c1-c1ccc2c(c1)OCO2	none
Cc1ccc(NC(=O)OCCN2CCN(S(=O)(=O)c3ccc(C)cc3)CCC2=O)cc1	none
CC(NC(=O)c1cc(COc2ccc3ncccc3c2)on1)c1ccc(F)cc1 (stereo not drawn)	CHRM5 antagonist 36
CC(=O)Oc1c(Cl)cc(N(C(C)=O)S(=O)(=O)c2ccccc2)c2ccccc12	none
CCn1nnnc1SCC(=O)NCc1cccs1	M5 PAM 18.3
CCN(CC)c1ccc(/C=C(/C#N)C(=O)NC(C)C)o1	none
COC(=O)NC1(C(F)(F)F)C(=O)NC(C)=C1C(=O)OC (stereo not drawn)	none
CO[C@H]1CN(C)C(=O)c2cc(NC(=O)C3CCCC3)ccc2OC[C@@H](C)NC[C@H]1C	none
O=C(NCCc1cn2ccccc2n1)c1cc(COc2ccc3ncccc3c2)on1	CHRM5 antagonist 33, CHRM4 antagonist 36
CCn1cc(C(=O)NCc2ccco2)c(=O)c2ccc(C)nc21	CHRM4 PAM 19
N#CCCn1nc(-c2ccccc2)cc1Nc1ccccc1NC(=O)c1cccs1	M5 PAM 22

Assay outcomes from PubChem.
